Screening data from PubChem BioAssay.
C8 TRAIL sens – viability loss with TRAIL in NB7+C8 cells, primary screen, TRAIL sensitizer project, cell-based, ATPlite luminescence | inhibition (viability loss, TRAIL sensitization), % at 10 µM | 1% of 360,000 active | AID 624354, 2012;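 active means compounds causing at least 50% loss of cell viability in the single-dose screen, relative to plate controls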
FLuc inh counter – firefly luciferase enzyme inhibitors, primary screen, artefact control for luciferase-based inhibitor screens, biochemical, luminescence, ATPLite. 10 min. inhibition, % at 10 µM. 1.5% of 200,000 active. AID 1006, 2008;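 active means inhibition above about 50% when tested at 10 µM, limit read from the data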
Target sequence (P08659 whole entry, looked up): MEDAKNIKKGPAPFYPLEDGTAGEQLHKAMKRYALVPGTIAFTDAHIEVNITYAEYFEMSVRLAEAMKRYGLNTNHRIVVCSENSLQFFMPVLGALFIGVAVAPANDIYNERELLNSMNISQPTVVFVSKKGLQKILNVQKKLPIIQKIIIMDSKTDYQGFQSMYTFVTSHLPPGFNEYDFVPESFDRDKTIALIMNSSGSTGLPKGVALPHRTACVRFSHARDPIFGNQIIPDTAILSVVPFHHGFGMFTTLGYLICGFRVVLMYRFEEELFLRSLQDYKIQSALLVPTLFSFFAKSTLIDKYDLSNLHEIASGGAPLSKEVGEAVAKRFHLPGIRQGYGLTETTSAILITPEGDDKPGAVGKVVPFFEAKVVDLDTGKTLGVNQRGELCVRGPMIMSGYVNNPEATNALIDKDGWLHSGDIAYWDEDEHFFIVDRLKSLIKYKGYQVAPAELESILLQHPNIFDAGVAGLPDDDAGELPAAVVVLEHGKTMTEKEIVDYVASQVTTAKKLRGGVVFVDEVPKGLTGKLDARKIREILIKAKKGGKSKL
FLuc act counter – FLuc activators, initial screening, artefact control for FLuc-dependent activation tests, biochemical, ATPlite luminescence. ATPlite luciferase biochemical, 10 min; 0 = ATP-free wells, 1 = DMSO control. activation factor at 10 µM. 200,000 tested, under 10 active. AID 1027, 2008;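 active means luciferase activation factor, scaled between plate controls, of at least 2 with compound at 10 µM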
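assay system = Luciferase/luciferin detection reagent, cell-free biochemical luciferase assay | also added = ATP substrate | times = 10 min post-reagent at room temperature | measured by = luminescence from luciferase reaction | measure = luciferase activation, seen as luminescence increase over controls | benchmarks = low control with PBS replacing ATP, high control enzyme plus ATP without compound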
Platelet DG rel – inhibitors of platelet dense granule secretion, primary screen, cell-based, MLPCN, human platelets. inhibition, %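 (compounds screened at 7.5 µM in platelet-rich plasma)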. human platelet-rich plasma, SFLLRN dense granule ATP release, luminescence. 0.22% of 300,000 active;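 active means mean replicate score, as percent of positive control, at or above 50; inconclusive means mean below 50 but at least one replicate at or above 50; inactive means mean and every replicate below 50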
PPC-1+TRAIL kill – compounds killing PPC-1 cancer cells with TRAIL present, primary screen, TRAIL potentiator project, ATPLite luminescence, uHTS; PPC-1 cells + TRAIL, ATPLite viability luminescence; cell killing (% activity), % at 4 µM or 5 µM; 0.41% of 220,000 active; AID 1443, 2008;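 active means cell killing above 50% in the first pass at 4 µM, then a duplicate retest at 5 µM averaging 50% or more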;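 further: plate controls were cells with TRAIL plus DMSO for no effect and medium-only wells lacking cells for full effect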
PPC-1 tox – cytotoxicity in PPC-1 cells, confirmation, cytotoxicity control for TRAIL apoptosis potentiator project, cell-based, ATP content luminescence; PPC-1 viability, ATPlite luminescence, overnight; AID 1447, 2008; shares compounds with PPC-1+TRAIL kill; 50% of 1,200 active; cytotoxicity, % at 5 µM;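 active means reconfirmed compounds whose average cytotoxicity reaches 50% or more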;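 further: 0% = DMSO-treated cells and 100% = wells holding medium but no cells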
* hit, by the source's call. Sampled rows, rich in hits. Any-hit rate of the full collection: about 1.6%.

O=C(COC(=O)c1cc(-c2ccccc2)nc2ccccc12)Nc1ccc2c(c1)OCO2 was read as C8 TRAIL sens -1, FLuc inh counter 1, FLuc act counter 1, Platelet DG rel 4 and PPC-1+TRAIL kill 19.
For O=C(/C=C\Nc1ccc2c(c1)OCO2)c1ccccn1 the results were C8 TRAIL sens 87*, FLuc inh counter 95*, FLuc act counter 0, Platelet DG rel 58*, PPC-1+TRAIL kill 92* and PPC-1 tox 92*.
`O=C(Nc1ccccc1F)c1ccc2sc([C@@H]3O[C@H](CO)[C@H](O)[C@H](O)[C@H]3O)nc2c1` gave C8 TRAIL sens 4.
`O=C(/C=C/Nc1ccc(F)cc1F)c1ccco1` gave C8 TRAIL sens 92*, FLuc inh counter 97*, FLuc act counter 0, Platelet DG rel 53*, PPC-1+TRAIL kill 90* and PPC-1 tox 89*.
For O=C1/C(=C/c2ccncc2)CCc2ccccc21 the results were C8 TRAIL sens 21, Platelet DG rel 39 and PPC-1+TRAIL kill 20.
For CCCCNC(=O)c1nc(C2CCN(S(=O)(=O)c3c(OC)cccc3OC)CC2)oc1-c1ccccc1 the results were C8 TRAIL sens 7.
For O=c1c(Cl)c(N2CCCCC2)cnn1-c1nc2ccccc2[nH]1 the results were C8 TRAIL sens 87*, FLuc inh counter 97*, FLuc act counter 0, Platelet DG rel 27, PPC-1+TRAIL kill 92* and PPC-1 tox 92*.
`CCC(C(=O)O/N=C(\N)c1ccc(Cl)cc1)c1ccccc1` (stereo not drawn) gave C8 TRAIL sens 32, FLuc inh counter -4, FLuc act counter 1, Platelet DG rel -2 and PPC-1+TRAIL kill 4.
For Cc1ccccc1C(=O)Nc1ccc2c(c1)OCO2 the results were C8 TRAIL sens 41, FLuc inh counter 74*, FLuc act counter 0.3, Platelet DG rel 28, PPC-1+TRAIL kill 48 and PPC-1 tox 52*.
`COc1ccc(-n2[nH]c3c(cnc4ccccc43)c2=O)cc1` gave C8 TRAIL sens -16.
O=C(/C=C/Nc1ccc(Br)cc1F)c1ccco1 was read as C8 TRAIL sens 91*, FLuc inh counter 97*, FLuc act counter 0, Platelet DG rel 65*, PPC-1+TRAIL kill 89* and PPC-1 tox 89*.
COc1cc(C(=O)N/N=C(\c2ccccc2)c2ccccn2)cc(OC)c1OC was read as C8 TRAIL sens 31, FLuc inh counter -6, FLuc act counter 1.1, Platelet DG rel 7, PPC-1+TRAIL kill 26 and PPC-1 tox 29.
For C=CCn1c(SCC(=O)NC(=O)NCCC)nnc1C1CCCCC1 the results were C8 TRAIL sens -8, FLuc inh counter 4, FLuc act counter 1, Platelet DG rel 10, PPC-1+TRAIL kill -1 and PPC-1 tox 3.
`CC1(Cc2ccc(Cl)s2)C(=O)Nc2c(Cl)ccc(Cl)c21` (stereo not drawn) gave C8 TRAIL sens -1.
Cc1ccc(-c2cc(=O)c3cc(C)ccc3[nH]2)cc1 was read as C8 TRAIL sens 86*, FLuc inh counter 93*, FLuc act counter 0.1, Platelet DG rel 1, PPC-1+TRAIL kill 79* and PPC-1 tox 80*.
Screening CCCCNC(=O)c1nc(C2CCN(S(=O)(=O)c3ccc(Cl)cc3)CC2)oc1-c1ccccc1 returned C8 TRAIL sens 4.
O=C(Nc1ccccc1NC(=O)c1ccc(F)cc1)c1ccc(F)cc1 was read as C8 TRAIL sens -18 and Platelet DG rel -3.
`CC(=O)Nc1cccc(-c2ccnc3c2CC(C)(C(=O)Nc2cccnc2)O3)c1` (stereo not drawn) gave C8 TRAIL sens -13.
`Cc1nc2cc(NC(=O)Nc3ccccc3Cl)ccc2n1C` gave C8 TRAIL sens 73*, FLuc inh counter 91*, FLuc act counter 0.1, Platelet DG rel inconclusive, PPC-1+TRAIL kill 71* and PPC-1 tox 72*.
CC1(Oc2cccc(F)c2)CCN(Cc2ccc(-c3ccccn3)cc2)C1 (stereo not drawn) was read as C8 TRAIL sens -14.
`Cc1ccc(C)c(/C=C2\N=C(c3ccccc3F)OC2=O)c1` gave C8 TRAIL sens -18 and Platelet DG rel 10.
CC(=O)Oc1ccc2c(=O)c(Oc3ccccc3[N+](=O)[O-])coc2c1 was read as C8 TRAIL sens -6, FLuc inh counter 0, FLuc act counter 1, Platelet DG rel -2 and PPC-1+TRAIL kill 6.
`CCOC(=O)c1nn(-c2ccc(C)cc2)cc1C(=O)c1ccccc1` gave C8 TRAIL sens 53*, FLuc inh counter 64*, FLuc act counter 0.4, Platelet DG rel 4, PPC-1+TRAIL kill 39 and PPC-1 tox 45.
For Cc1csc(NC(=O)c2cc3c(s2)CCC3)n1 the results were C8 TRAIL sens 84*, FLuc inh counter 79*, FLuc act counter 0.2, Platelet DG rel 23, PPC-1+TRAIL kill 51* and PPC-1 tox 47.
For CCN(CC)c1ccc(NC(=O)c2ccco2)cc1 the results were C8 TRAIL sens 62*, FLuc inh counter 83*, FLuc act counter 0.2, Platelet DG rel 13, PPC-1+TRAIL kill 58* and PPC-1 tox 61*.
CSc1ccc(/C=C/C(=O)NC(=O)c2ccccc2O)cc1 was read as C8 TRAIL sens 52*, FLuc inh counter 86*, FLuc act counter 0.1, Platelet DG rel 1, PPC-1+TRAIL kill 60* and PPC-1 tox 62*.
NC1=NC(=Nc2ccc(Cl)cc2)c2ccccc21 was read as C8 TRAIL sens -4, FLuc inh counter 35, FLuc act counter 0.6, Platelet DG rel -6 and PPC-1+TRAIL kill 0.
For CCOc1cccc(/C=N/NC(=O)c2ccc3c(c2)OCCO3)c1O the results were C8 TRAIL sens 34 and Platelet DG rel 4.
For O=C(NC1=NCCS1)c1cc2ccccc2o1 the results were C8 TRAIL sens 58*, FLuc inh counter 86*, FLuc act counter 0.1, Platelet DG rel 12, PPC-1+TRAIL kill 58* and PPC-1 tox 51*.
CCc1nc2ccc(C(=O)NCCNC(C)=O)cn2c1N(CC)CCOC was read as C8 TRAIL sens -3.
CCOC(=O)c1ccc(NC(=O)c2nc[nH]c2C(=O)N(C)CCO)cc1 was read as C8 TRAIL sens 6.
For Fc1cccc(Cc2c(C3CCCCC3)nc3c4ccccc4ccn23)c1 the results were C8 TRAIL sens 7.
Screening CCN1CCN(Cc2ccc(NC(=O)c3ccc(C)c(NC(=O)c4nccn4C)c3)cc2C(F)(F)F)CC1 returned C8 TRAIL sens 8, Platelet DG rel -1 and PPC-1+TRAIL kill 19.
